In publication PMC5558615 (ChemMedChem, 2015):
Positions count from the first letter of the chain named.

Key:
saposin B = test: crystal structure
saposin B (sapB) [1] = target: T1, saposin B (sapB) (Homo sapiens, UniProt P07602, E263A); test: ITC, two sets of independent sites fit; assay type: binding
T1 sequence (P07602 195-273 E263A): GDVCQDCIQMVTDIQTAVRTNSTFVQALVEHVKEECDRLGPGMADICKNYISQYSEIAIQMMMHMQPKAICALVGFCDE

saposin B (sapB) [2] = target: T2, saposin B (sapB) (Homo sapiens, UniProt P07602); test: ITC, two sets of independent sites fit; assay type: binding
T2 sequence (P07602 195-273): T1 sequence (P07602 195-273 E263A) with A69E
How it was run: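 Ligand-into-buffer control titrations were used in the analysis. Integrated heats were plotted against the ligand/sapB dimer molar ratio and fitted to two independent site sets. Strong-site parameters were reported; for the weak set, only n2·K2·ΔH2.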

Row | stoichiometry N (saposin B) | Kd (saposin B (sapB) [1]) | Kd (saposin B (sapB) [2]) | Compound
1 | 2 | – | – | saposin B (natural protein)
2 | – | 23.1 µM | 31.8 µM | CCN(CC)CCC[C@@H](C)Nc1ccnc2cc(Cl)ccc12 [chloroquine]
